In ChEMBL document CHEMBL3244336, “Antitumor agents. 1. 1,4-Bis[(aminoalkyl)amino]-9,10-anthracenediones” (J Med Chem, 1979):
Calls of active or inactive are those of the source.

What was measured:
P388 [1] = assay: Antitumor activity against mouse P388 cells allografted in mouse assessed as increase of median life span at 100 mg/kg, ip on day 1, 5 and 9 measured up to 60 days relative to control; format: functional; conditions: route intraperitoneal
P388 [2] = assay: Antitumor activity against mouse P388 cells allografted in mouse assessed as disease cure at 100 mg/kg, ip on day 1, 5 and 9 measured up to 60 days; format: functional, organism-based; set-up: dose 100 mg/kg
Procedure, shortened: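 BDF or CDF1 mice injected ip with ascitic leukemia cells, then dosed ip on days 1, 5 and 9. Deaths recorded for 60 days. Read-outs: percent increase in median life span over controls, and "cures" as survivors/total at 60 days.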

B16 [3] = assay: Antitumor activity against mouse B16 cells allografted in BDF1 mouse assessed as increase of median life span at 12.5 mg/kg, ip on day 1 to 9 measured up to 80 days relative to control; format: functional; conditions: route intraperitoneal
B16 [4] = assay: Antitumor activity against mouse B16 cells allografted in BDF1 mouse assessed as disease cure at 12.5 mg/kg, ip on day 1 to 9 measured up to 80 days; format: functional, organism-based; set-up: dose 12.5 mg/kg
Procedure, shortened: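 BDF1 mice implanted ip with a homogenate from 0.05 g of tumor. Dosed ip on days 1–9, with deaths recorded for 80 days. "Cures" counted as survivors/total at 80 days.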

P388 [5] = assay: Antitumor activity against mouse P388 cells allografted in ip dosed mouse assessed as minimum effective dose administered as single dose; format: functional; conditions: read-out: MED
Procedure, shortened: (§1)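 Drug given ip to P388 tumor-bearing mice, either once as a single dose or once each 4 days for three injections. Minimum effective dose defined as the dose giving 40% increase in life span over control, read from regression lines of log dose-response data.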

P388 [6] = assay: Antitumor activity against mouse P388 cells allografted in ip dosed mouse assessed as minimum effective dose administered as once each 4 days for 3 total injection; format: functional; conditions: 96 h, read-out: MED; procedure, shortened: as §1
[7] = Toxicity in […] assessed as maximum tolerated dose administered as single dose; format: organism-based, P388; conditions: mouse, in vivo, ip
[8] = Toxicity in […] assessed as maximum tolerated dose administered as once each 4 days for 3 total injection; format: organism-based, P388; conditions: mouse, in vivo, ip
P388 [9] = assay: Antitumor activity against mouse P388 cells allografted in ip dosed mouse assessed as dose providing 40% increase in life span administered as once each 4 days for 3 total injection; format: functional
Procedure, shortened: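 P388 tumor-bearing mice dosed ip, either once as a single dose or once every 4 days for three injections. It was read from regression lines of log dose-response data.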

[10] = Therapeutic index, ratio of MTD for mouse P388 cells allografted ip dosed mouse to MED for mouse P388 cells allografted in ip dosed mouse administered as single dose; format: organism-based; conditions: in vivo, read-out: TI
Procedure, shortened: (§2)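 Therapeutic index is MTD/MED for ip dosing, either single or once every 4 days ×3. MTD is the 10% lethal dose in normal mice over 21 days. MED is the dose giving a 40% life-span increase in P388-bearing mice. Both come from log dose-response regression lines.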

[11] = Therapeutic index, ratio of MTD for mouse P388 cells allografted ip dosed mouse to MED for mouse P388 cells allografted in ip dosed mouse administered as once each 4 days for 3 total injection; format: organism-based; conditions: in vivo, read-out: TI; procedure, shortened: as §2
P388 [12] = assay: Antitumor activity against mouse P388 cells allografted in mouse assessed as increase of median life span at 200 mg/kg, ip on day 1, 5 and 9 measured up to 60 days relative to control; format: functional; conditions: route intraperitoneal
Procedure, shortened: (§3)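 BDF1 or CDF1 mice inoculated ip with ascitic P388 leukemia cells. Dosing ip on days 1, 5 and 9. Deaths recorded for 60 days; % increase in median life span over controls. "Cures" are survivors/total at 60 days.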

P388 [13] = assay: Antitumor activity against mouse P388 cells allografted in mouse assessed as disease cure at 200 mg/kg, ip on day 1, 5 and 9 measured up to 60 days; format: functional, organism-based; set-up: dose 200 mg/kg
Procedure, shortened: (§4)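 BDF1 or CDF1 mice inoculated ip with ascitic P388 leukemia cells, dosed ip on days 1, 5 and 9. Deaths recorded for 60 days; "cures" taken as number of survivors/total at 60 days.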

B16 [14] = assay: Antitumor activity against mouse B16 cells allografted in BDF1 mouse assessed as increase of median life span at 50 mg/kg, ip on day 1 to 9 measured up to 80 days relative to control; format: functional; conditions: route intraperitoneal
Procedure, shortened: (§5)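 BDF1 mice implanted ip with a homogenate from 0.05 g of B16 tumor. Test agent given ip on days 1-9. Deaths recorded for 80 days. Result is % increase in median life span over untreated controls. "Cures" are survivors/total at 80 days.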

B16 [15] = assay: Antitumor activity against mouse B16 cells allografted in BDF1 mouse assessed as disease cure at 50 mg/kg, ip on day 1 to 9 measured up to 80 days; format: functional, organism-based; set-up: dose 50 mg/kg
Procedure, shortened: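 BDF1 mice implanted ip with homogenate from 0.05 g of B16 tumor, then dosed ip on days 1-9. Deaths recorded for 80 days; "cures" scored as survivors/total at 80 days.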

P388 [16] = assay: Antitumor activity against mouse P388 cells allografted in mouse assessed as increase of median life span at 25 mg/kg, ip on day 1, 5 and 9 measured up to 60 days relative to control; format: functional; conditions: route intraperitoneal; procedure, shortened: as §3
P388 [17] = assay: Antitumor activity against mouse P388 cells allografted in mouse assessed as disease cure at 25 mg/kg, ip on day 1, 5 and 9 measured up to 60 days; format: functional, organism-based; set-up: dose 25 mg/kg; procedure, shortened: as §4
B16 [18] = assay: Antitumor activity against mouse B16 cells allografted in BDF1 mouse assessed as increase of median life span at 6.2 mg/kg, ip on day 1 to 9 measured up to 80 days relative to control; format: functional; conditions: route intraperitoneal; procedure, shortened: as §5
P388 [19] = assay: Antitumor activity against mouse P388 cells allografted in mouse assessed as increase of median life span at 50 mg/kg, ip on day 1, 5 and 9 measured up to 60 days relative to control; format: functional; conditions: route intraperitoneal; procedure, shortened: as §3

Structure (SMILES)	ILS at 200 mg/kg (P388 [12])	Activity (P388 [13])	ILS at 50 mg/kg (B16 [14])	Activity (B16 [15])	further results
O=C1c2c(O)ccc(O)c2C(=O)c2c(NCCN3CC3)ccc(NCCN3CC3)c21					ILS at 100 mg/kg (P388 [1]): 185%; Activity (P388 [2]): inactive; ILS at 12.5 mg/kg (B16 [3]): 58%; Activity (B16 [4]): inactive
O=c1[nH]cc(F)c(=O)[nH]1 [FLUOROURACIL]					minimal effective dose (P388 [5]): 88 mg/kg; minimal effective dose (P388 [6]): 11.4 mg/kg; MTD [7]: 280 mg/kg; MTD at 96 h [8]: 48 mg/kg; Activity (P388 [9]): 70 mg/kg; selectivity ratio [10]: 3; selectivity ratio at 96 h [11]: 4
CC(C)N(CCNc1ccc(NCCN(C(C)C)C(C)C)c2c1C(=O)c1c(O)ccc(O)c1C2=O)C(C)C	0%	inactive	0%	inactive	
O=P1(N(CCCl)CCCl)NCCCO1 (stereo not given) [CYCLOPHOSPHAMIDE ANHYDROUS]					minimal effective dose (P388 [5]): 26.3 mg/kg; minimal effective dose (P388 [6]): 12 mg/kg; MTD [7]: 350 mg/kg; MTD at 96 h [8]: 100 mg/kg; Activity (P388 [9]): 142 mg/kg; selectivity ratio [10]: 13; selectivity ratio at 96 h [11]: 8
CN(C)CCCCNc1ccc(NCCCCN(C)C)c2c1C(=O)c1c(O)ccc(O)c1C2=O	0%	inactive	0%	inactive	
O=C1c2c(O)ccc(O)c2C(=O)c2c(NCCNCCNCCO)ccc(NCCNCCNCCO)c21			35%	inactive	ILS at 100 mg/kg (P388 [1]): 73%
COc1cccc2c1C(=O)c1c(O)c3c(c(O)c1C2=O)C[C@@](O)(C(C)=O)C[C@@H]3O[C@H]1C[C@H](N)[C@H](O)[C@H](C)O1 [DAUNORUBICIN]					minimal effective dose (P388 [5]): 0.52 mg/kg; MTD [7]: 5.2 mg/kg; selectivity ratio [10]: 10
CCCCN(CCCC)CCNc1ccc(NCCN(CCCC)CCCC)c2c1C(=O)c1c(O)ccc(O)c1C2=O	0%	inactive	0%	inactive	
CN(C)CCCNc1ccc(NCCCN(C)C)c2c1C(=O)c1ccccc1C2=O	0%		0%		
CNCCNCCNc1ccc(NCCNCCNC)c2c1C(=O)c1c(O)ccc(O)c1C2=O			122%	inactive	ILS at 100 mg/kg (P388 [1]): 120%
NCCNc1ccc(NCCN)c2c1C(=O)c1ccccc1C2=O	145%	inactive	100%		ILS at 25 mg/kg (P388 [16]): 144%; Activity (P388 [17]): inactive; ILS at 12.5 mg/kg (B16 [3]): 82%
O=C1c2ccccc2C(=O)c2c(NCCN3CCCCC3)ccc(NCCN3CCCCC3)c21	27%	inactive			
CN(Cc1cnc2nc(N)nc(N)c2n1)c1ccc(C(=O)N[C@@H](CCC(=O)O)C(=O)O)cc1 [METHOTREXATE]					minimal effective dose (P388 [5]): 27.9 mg/kg; minimal effective dose (P388 [6]): 1.5 mg/kg; MTD [7]: 108 mg/kg; MTD at 96 h [8]: 17.5 mg/kg; Activity (P388 [9]): 102 mg/kg; selectivity ratio [10]: 4; selectivity ratio at 96 h [11]: 11
O=C1c2c(O)ccc(O)c2C(=O)c2c(NCCN3CCNCC3)ccc(NCCN3CCNCC3)c21			103%	inactive	ILS at 100 mg/kg (P388 [1]): 133%; Activity (P388 [2]): inactive
CNCCNc1ccc(NCCNC)c2c1C(=O)c1ccccc1C2=O					ILS at 25 mg/kg (P388 [16]): 144%; ILS at 6.2 mg/kg (B16 [18]): 114%
O=C1c2c(O)ccc(O)c2C(=O)c2c(NCCN3CCOCC3)ccc(NCCN3CCOCC3)c21	0%	inactive			
CN(C)CCCCCNc1ccc(NCCCCCN(C)C)c2c1C(=O)c1ccccc1C2=O	0%	inactive			
CN(C)CCCCCNc1ccc(NCCCCCN(C)C)c2c1C(=O)c1c(O)ccc(O)c1C2=O	0%	inactive	0%	inactive	
Nc1ccc(N)c2c1C(=O)c1ccccc1C2=O					ILS at 100 mg/kg (P388 [1]): 0%; Activity (P388 [2]): inactive

Structure (SMILES)	ILS at 200 mg/kg (P388 [12])	Activity (P388 [13])	ILS at 50 mg/kg (B16 [14])	Activity (B16 [15])	further results
CN(C)CCNc1ccc(NCCN(C)C)c2c1C(=O)c1c(O)ccc(O)c1C2=O					ILS at 50 mg/kg (P388 [19]): 122%; ILS at 12.5 mg/kg (B16 [3]): 70%
CCN(CC)CCNc1ccc(NCCN(CC)CC)c2c1C(=O)c1c(O)ccc(O)c1C2=O	88%		38%		
O=C1c2c(O)ccc(O)c2C(=O)c2c(NCCO)ccc(NCCO)c21					ILS at 100 mg/kg (P388 [1]): 0%; Activity (P388 [2]): inactive
O=C1c2ccccc2C(=O)c2c(NCCNCCO)ccc(NCCNCCO)c21 [AMETANTRONE]					ILS at 25 mg/kg (P388 [16]): 154%; Activity (P388 [17]): inactive; ILS at 6.2 mg/kg (B16 [18]): 129%
Cc1ccc2c(c1)C(=O)c1c(NCCN(C)C)ccc(NCCN(C)C)c1C2=O	0%	inactive			
O=C1c2c(O)ccc(O)c2C(=O)c2c(NCCNCC(O)CO)ccc(NCCNCC(O)CO)c21 (stereo not given)					ILS at 50 mg/kg (P388 [19]): > 422%; ILS at 12.5 mg/kg (B16 [3]): 79%; Activity (B16 [4]): inactive
CCN(CC)CCNc1ccc(NCCN(CC)CC)c2c1C(=O)c1ccccc1C2=O	40%	inactive			
CN(C)CCNc1ccc(NCCN(C)C)c2c1C(=O)c1cc(Cl)c(Cl)cc1C2=O	0%	inactive			
CCN1CCCC1CNc1ccc(NCC2CCCN2CC)c2c1C(=O)c1c(O)ccc(O)c1C2=O (stereo not given)	45%	inactive	30%	inactive	
O=C1c2c(O)ccc(O)c2C(=O)c2c(NCCCN3CCOCC3)ccc(NCCCN3CCOCC3)c21	40%	inactive	0%	inactive	
O=C1c2c(O)ccc(O)c2C(=O)c2c(NCCN3CCCC3)ccc(NCCN3CCCC3)c21					ILS at 100 mg/kg (P388 [1]): 118%; Activity (P388 [2]): inactive; ILS at 12.5 mg/kg (B16 [3]): 58%; Activity (B16 [4]): inactive
O=C1c2ccccc2C(=O)c2c(NCCO)ccc(NCCO)c21					ILS at 100 mg/kg (P388 [1]): 0%
CN(CCNc1ccc(NCCN(C)c2ccccc2)c2c1C(=O)c1c(O)ccc(O)c1C2=O)c1ccccc1	0%	inactive	0%	inactive	
CCCNCCNc1ccc(NCCNCCC)c2c1C(=O)c1c(O)ccc(O)c1C2=O			0%	inactive	ILS at 50 mg/kg (P388 [19]): 36%
CC(=O)NCCNc1ccc(NCCNC(C)=O)c2c1C(=O)c1c(O)ccc(O)c1C2=O	0%		0%	inactive	
CCNc1ccc(NCC)c2c1C(=O)c1ccccc1C2=O					ILS at 100 mg/kg (P388 [1]): 0%
CN(C)CCNc1ccc(NCCN(C)C)c2c1C(=O)c1ccccc1C2=O			39%		ILS at 100 mg/kg (P388 [1]): 68%
CCN(CC)CCCC(C)Nc1ccc(NC(C)CCCN(CC)CC)c2c1C(=O)c1c(O)ccc(O)c1C2=O (stereo not given)			0%	inactive	ILS at 100 mg/kg (P388 [1]): 30%; Activity (P388 [2]): inactive
